Data on four molecules can be found in article PMC2854536 (Clinical cancer research : an official journal of the …, 2009).

For one data set, the system named is endothelial cells. In words: Cytotoxicity in a 4-hour assay. The conditions noted are these: P14 at concentrations above 10 nM, data not shown. It counts as cell-based, Human.
Data set [1] deals with bFGF/VEGF-induced angiogenesis. In words: Directed In Vivo Angiogenesis Assay. Details: species or system nude mice. The gist of the method: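 Angioreactors filled with basement membrane extract holding bFGF/VEGF mix plus test peptide, or peptide alone, implanted subcutaneously in both flanks of nude mice, four per animal. PEDF 20 nM and 34-mer 100 nM served as controls. Recovered cells were FITC-lectin labelled and fluorescence read as relative EC invasion. Three independent experiments, normalised to negative control, averaged.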

In data set [2] the test system is bFGF-induced angiogenesis. Nature of the data set: Matrigel plug assay. In kind it is in vivo, nude mice. As to conditions: Matrigel plug with bFGF (Fig. 3C bottom).
The subject of the next data set is CD95. In words: Immunohistochemistry of Matrigel plug vasculature, CD95. The conditions noted are these: Matrigel plugs with bFGF (Fig. 6A). In kind it is in vivo, nude mice.
In a further data set the test system is HMVEC cells. Nature of the data set: Endothelial cell apoptosis, TUNEL assay. It counts as cell-based, Human. As to conditions: overnight, 0.2% FBS, no bFGF, PEDF 10 nM, 34-mer 100 nM (Fig. 2C). The gist of the method:
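Confluent HMVECs (passages 6–9) on coverslips were treated overnight with test peptide in MCDB131 with 0.2% FBS, with or without bFGF 20 ng/ml. PEDF 10 nM and 34-mer 100 nM were controls. TUNEL staining with propidium iodide counterstain. In 3–5 10X fields, TUNEL-positive and total PI-positive cells were counted to give % apoptotic cells.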

“P14: PEDF-derived peptide, residues 43–57 of PEDF molecule, acetylated at the N-terminus and amidated at the C-terminus (Ac-EDPFFKVPVNKLAAA-NH2; UniProt P36955 43-57, looked up, fragment)”: the cytotoxicity entry with endothelial cells is given as “slightly cytotoxic”. The “angiogenic activity of the peptide alone” value in data set [1] (DIVAA, without bFGF/VEGF, P<0.05) is “pro-angiogenic”.
Regarding “34-mer: PEDF anti-angiogenic N-terminal surface epitope, amino acid residues 24–57; parental peptide (SPPEEGSPDPDSTGALVEEEDPFFKVPVNKLAAA; UniProt P36955 24-57, looked up, fragment)”, the “EC apoptosis by in situ TUNEL” value in data set [2] is given as “induced significant levels of EC apoptosis”. Also, in the data set with CD95, the “CD95 staining of microvessels” value is reported as “majority of the microvessels stained positive”.
Consider “P23: PEDF-derived peptide, residues 34–57, acetylated at the N-terminus and amidated at the C-terminus (Ac-DSTGALVEEEDPFFKVPVNKLAAA-NH2; UniProt P36955 34-57, looked up, fragment)”, for which the cytotoxicity entry in the data set on endothelial cells is given as “no cytotoxic activity”.

B1: PEDF: Pigment epithelial-derived factor, native protein, a potent angiogenesis inhibitor (protein, UniProt P36955 20-418, looked up)
Pigment epithelium-derived …: QNPASPPEEGSPDPDSTGALVEEEDPFFKVPVNKLAAAVSNFGYDLYRVRSSTSPTTNVLLSPLSVATALSALSLGAEQRTESIIHRALYYDLISSPDIHGTYKELLDTVTAPQKNLKSASRIVFEKKLRIKSSFVAPLEKSYGTRPRVLTGNPRLDLQEINNWVQAQMKGKLARSTKEIPDEISILLLGVAHFKGQWVTKFDSRKTSLEDFYLDEERTVRVPMMSDPKAVLRYGLDSDLSCKIAQLPLTGSMSIIFFLPLKVTQNLTLIEESLTSEFIHDIDRELKTVQAVLTVPKLKLSYEGEVTKSLQEMKLQSLFDSPDFSKITGKPIKLTQVEHRAGFEWNEDGAGTTPSPGLQPAHLTFPLDYHLNQPFIFVLRDTDTGALLFIGKILDPRGP
Take B1: the “level of vascularization reached” value in data set [1] (DIVAA with bFGF/VEGF mix, P=0.006 (PEDF) and 0.01 (P18)) is listed as “to the level of BME”. The “effect on stress-induced apoptosis in low serum” value in the data set on HMVEC cells is reported as “no effect”.
